Experimental data as given in PMC12257578 (Drug Development Research, 2025).
Like-named read-outs stand apart in the source and are kept apart here.

Legend:
[1] = tested on: Leishmania donovani strain 9515 promastigotes; assay: Antipromastigote resazurin assay, L. donovani; format: cell-based; details: read-out: Antipromastigote activity IC50
Summary of the method: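 L. donovani strain 9515 (MHOM/IN/95/9515) promastigotes were kept at 26°C in supplemented M199 with 10% FBS, pH 7.3–7.4. Log-phase cells were seeded at 1.25 × 10^6 cells/mL with seven two-fold dilutions of test compound. […] After 48 h at 26°C, 0.01% resazurin in PBS was added for 24 h in the dark. IC50 came from absorbance.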

[2] = tested on: Leishmania donovani strain 9515 intramacrophage amastigotes; assay: Intramacrophage antileishmanial assay; format: cell-based
[3] = tested on: L. major strain NIH S intramacrophage amastigotes; assay: Intramacrophage antileishmanial assay; format: cell-based; details: Leishmania major
[4] = tested on: L. major strain NIH S promastigotes; assay: Antipromastigote resazurin assay, L. major; format: cell-based; details: Leishmania major, read-out: Antipromastigote activity IC50
[5] = Animal cytotoxicity, CCK-8 assay in MDBK cells; format: cell-based, bovine; details: bovine
Summary of the method: (§1)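 MDBK bovine kidney cells at 10 000 cells/mL were exposed to two-fold serial dilutions of test compound for 72 h at 37°C, 5% CO2, humidified. CCK-8 reagent was then added, followed by a further 4 h incubation. Absorbance was read and CC50 derived, reported as mean ± SD of three biological replicates.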

[6] = tested on: T. equiperdum strain IVM‐t1; assay: Antitrypanosomal Cell-TiterGlo assay, T. equiperdum; format: cell-based, Trypanosoma equiperdum; details: read-out: Antitrypomastigote activity IC50 ± SD
[7] = tested on: Trypanosoma brucei brucei GUTat3.1; assay: Antitrypanosomal Cell-TiterGlo assay, T.b. brucei; format: cell-based; details: read-out: Antitrypomastigote activity IC50 ± SD
Summary of the method: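 Blood-stage T. b. brucei GUTat3.1 at 2500 cells/mL was first screened at 0.25 and 25 µg/mL. […] Plates ran 72 h, then CellTiter-Glo was added, shaken 2 min and held 10 min at room temperature for lysis. IC50 came from bioluminescence, mean ± SD of three biological replicates.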

[8] = tested on: human colorectal adenocarcinoma (CaCO2) cells; details: ref Tshiluka et al. [2023]; Tshiluka et al. [2025]; cited from earlier work
[9] = tested on: T. congolense strain IL3000; assay: Antitrypanosomal Cell-TiterGlo assay, T. congolense; format: cell-based, Trypanosoma congolense; details: read-out: Antitrypomastigote activity IC50 ± SD
[10] = tested on: Madin‐Darby bovine kidney (MDBK) cell line; assay: Animal cytotoxicity, CCK-8 assay in MDBK cells; format: cell-based; details: read-out: Cytotoxicity CC50 ± SD MDBK, 72 h
Summary of the method: as §1

[11] = tested on: T. brucei gambiense strain IL1922; assay: Antitrypanosomal Cell-TiterGlo assay, T.b. gambiense; format: cell-based, Trypanosoma brucei gambiense; details: read-out: Antitrypomastigote activity IC50 ± SD; Tbg IL1922, 72 h
[12] = General cytotoxicity, resazurin assay in Vero cells; format: cell-based; details: African green monkey
Summary of the method: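 Vero cells at 60,000 cells/mL were pre-incubated 24 h, then treated with a two-fold dilution series starting from 100 μM test compound for 72 h. […] Emetine served as control.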

[13] = 24 h, read-out: Static anti‐amastigote activity IC50
[14] = 72 h, read-out: Cidal anti‐amastigote activity IC50

Question: For `C[C@@H]1[C@H](O)[C@@H](C)/C=C/C=C/C=C/C=C/C=C/C=C/C=C/[C@H](O[C@@H]2O[C@H](C)[C@@H](O)[C@H](N)[C@@H]2O)C[C@@H]2O[C@](O)(C[C@@H](O)C[C@@H](O)[C@H](O)CC[C@@H](O)C[C@@H](O)CC(=O)O[C@H]1C)C[C@H](O)[C@H]2C(=O)O` [AMB, Amphotericin B], which IC50 [1] is on record?
Answer: 20 ± 9 nM

Question: What about the IC50 [2, 13] of the same compound?
Answer: 50 nM

Question: Which IC50 [3, 13] does the source give for `CCC[C@H](NC(=O)CN1C(=O)SC(=Cc2ccc3c(c2)OCO3)C1=O)C(=O)OCC` [Compound 8, Ethyl {2-[5-(benzo[d] [1,3]dioxol-5-ylmethylene)-2,4-dioxothiazolidin-3-yl]acetyl}norvalinate] here?
Answer: > 10000 nM

Question: What about the IC50 [3, 14] of the same compound?
Answer: > 10000 nM

Question: What about the IC50 [4] of the same compound?
Answer: > 100000 nM

Question: What about the IC50 [1] of the same compound?
Answer: 85860 ± 390 nM

Question: And the CC50 at 72 h [5]?
Answer: 97100 ± 9300 nM

Question: And the IC50 ([6]; Trypanosoma equiperdum, 72 h)?
Answer: > 58000 nM

Question: What about the IC50 ([7]; Trypanosoma brucei, 72 h) of the same compound?
Answer: > 58000 nM

Question: And the “Toxicity on CaCO2 (Caco‐2) cells in words” value [8]?
Answer: reduced cell viability

Question: And the IC50 ([9]; Trypanosoma congolense, 72 h)?
Answer: > 58000 nM

Question: And the IC50 [2, 13]?
Answer: > 10000 nM

Question: What about the IC50 [2, 14] of the same compound?
Answer: > 10000 nM

Question: For `N=C(N)c1ccc(N=NNc2ccc(C(=N)N)cc2)cc1` [Diminazene aceturate, diminazene aceturate], which CC50 [10] is on record?
Answer: > 355000 nM

Question: And the IC50 ([6]; Teq IVM‐t1, 72 h)?
Answer: 22 ± 2 nM

Question: What about the IC50 ([7]; Tbb GuTat3.1, 72 h) of the same compound?
Answer: 68 nM

Question: What about the IC50 [11] of the same compound?
Answer: 11 nM

Question: What about the IC50 ([9]; Tc IL3000, 72 h) of the same compound?
Answer: 90 nM

Question: For `CC[C@H]1CN2CCc3cc(OC)c(OC)cc3[C@@H]2C[C@@H]1C[C@H]1NCCc2cc(OC)c(OC)cc21` [Em, Emetine], which CC50 at 72 h [12] is on record?
Answer: 80 ± 9 nM

Question: With `Cc1ccc(C(=O)Nc2ccc(S(=O)(=O)O)c3cc(S(=O)(=O)O)cc(S(=O)(=O)O)c23)cc1NC(=O)c1cccc(NC(=O)Nc2cccc(C(=O)Nc3cc(C(=O)Nc4ccc(S(=O)(=O)O)c5cc(S(=O)(=O)O)cc(S(=O)(=O)O)c45)ccc3C)c2)c1` [Suramin, suramin] as the compound, how does the CC50 at 72 h [5] read?
Answer: > 70000 nM

Question: And the IC50 ([7]; Trypanosoma brucei, 72 h)?
Answer: 70 ± 20 nM
